Test [1] concerns Mycobacterium tuberculosis. Kind of test: Antimycobacterial activity against Mycobacterium bovis BCG at 25 uM after 10 days by broth dilution method relative to control. The class given is functional, variant bovis BCG.
The subject of test [2] is Mycobacterium tuberculosis. Nature of the test: Antimycobacterial activity against Mycobacterium bovis BCG after 10 days by broth dilution method. The class given is functional. As to conditions: variant bovis BCG, 240 h. An outline of the steps:
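Broth microdilution. Mid-log cultures (OD600 0.4–0.6) were diluted and added to 2-fold serial compound dilutions in DMSO, giving a final 5 × 10^5 CFU/mL in 7H9-albumin-dextrose-catalase-glycerol-Tween 80. Plates were sealed and incubated at 37 °C for 10 days with shaking at 80 rpm. OD600 was read; MIC50 and MIC90 are the lowest concentrations giving 50% and 90% growth inhibition. Rifampicin and DMSO served as controls. Means of 3 independent experiments.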

For test [3], the system named is Mycobacterium tuberculosis. Nature of the test: Ratio of MIC90 for Mycobacterium bovis BCG over-expressing DHFR to MIC90 for Mycobacterium bovis BCG. The class given is functional, variant bovis BCG.

Each structure is given as a SMILES string. A value given as a limit tells only on which side of the number the result lay.

As for `Cl.NC1=NC2(CCCCC2)N(c2ccc(OCc3cn(CCCc4ccccc4)nn3)cc2)C(N)=N1`, in test [1], the Activity was 67.8%. In test [2], the MIC50 came out at 20.7 µM and the MIC90 was above 100 µM. In the case of `Cl.NC1=NC2(CCCCC2)N(Cc2cn(CCCc3ccccc3)nn2)C(N)=N1`, the Activity in test [1] was 5.4%. In test [1], `Cl.NC1=NC2(CCCCC2)N(c2ccc(OCc3cn(CCCCOc4ccc5ccc(=O)oc5c4)nn3)cc2)C(N)=N1` showed an Activity of 92.1%. For the same molecule, the Ratio in test [3] was 25 - 30. Also, in test [2], the MIC50 fell in the range of 0.01 to 0.02 µM and the MIC90 was determined as 0.1 µM. `Cl.NC1=NC2(CCCCC2)N(Cc2cn(CCCOc3ccc4ccc(=O)oc4c3)nn2)C(N)=N1` registered an Activity in test [1] of 7.8%.

In test [1], `Cl.NC1=NC2(CCCCC2)N(c2ccc(OCc3cn(CCOc4ccc5ccc(=O)oc5c4)nn3)cc2)C(N)=N1` came in with an Activity of 84.8%. For the same molecule, in test [2], the MIC50 is 0.2 µM and the MIC90 was determined as 1.56 µM. For `Cl.NC1=NC2(CCCCC2)N(Cc2cn(CCc3ccccc3)nn2)C(N)=N1`, in test [1], the Activity amounted to 4.7%.

In test [1], `Cl.NC1=NC2(CCCCC2)N(Cc2cn(CC(=O)c3ccccc3)nn2)C(N)=N1` came in with an Activity of 3.4%.

The molecule `Cl.NC1=NC2(CCCCC2)N(Cc2cn(CCOc3ccc4ccc(=O)oc4c3)nn2)C(N)=N1` registered an Activity in test [1] of 5.8%.

On to `Cl.NC1=NC2(CCCCC2)N(c2ccc(OCc3cn(CCc4ccccc4)nn3)cc2)C(N)=N1`, for which the Activity in test [1] is listed as 25.6%. Still for that read-out and setting: with `Cl.NC1=NC2(CCCCC2)N(c2ccc(OCc3cn(CC(=O)c4ccccc4)nn3)cc2)C(N)=N1` the figure was 12.8%; with `Cl.NC1=NC2(CCCCC2)N(Cc2cn(CCCCCOc3ccc4oc(=O)ccc4c3)nn2)C(N)=N1`, 6.7%. In test [1], `Cl.NC1=NC2(CCCCC2)N(c2ccc(OCc3cn(CCCOc4ccc5ccc(=O)oc5c4)nn3)cc2)C(N)=N1` came in with an Activity of 88.4%. The Ratio in test [3] was 25 - 30. In test [2], this molecule showed an MIC50 of 0.02 µM and an MIC90 of 0.2 µM.

In test [1], `Cl.NC1=NC2(CCCCC2)N(c2ccc(OCc3cn(Cc4ccccc4)nn3)cc2)C(N)=N1` yielded an Activity of 61.7%. Also, in test [2], the MIC50 worked out at 19.2 µM and the MIC90 was above 100 µM. For `Cl.NC1=NC2(CCCCC2)N(Cc2cn(Cc3ccccc3)nn2)C(N)=N1`, in test [1], the Activity is listed as 4.5%. Consider `Nc1ccc(C(=O)O)c(O)c1` [AMINOSALICYLIC ACID], for which the Ratio in test [3] was found to be 16.

For the origin of these results see ChEMBL document CHEMBL4145451, “1,3,5-triazaspiro[5.5]undeca-2,4-dienes as selective Mycobacterium tuberculosis dihydrofolate reductase inhibitors with potent whole cell activity” (Eur J Med Chem, 2018).
